Measured values collected from several papers.
Lines come from different studies, so protocols differ.
SRC: Proto-oncogene tyrosine-protein kinase Src (SRC, Homo sapiens, UniProt P12931)

SMILES | target | test | conditions | endpoint | result
O=C(CSc1nc2nccnc2c(=O)n1CCc1ccccc1)Nc1nccs1 | SRC | enzyme activity, inhibitor | 10 µM | inhibition | 7%
CCC(=O)N[C@H]1CC[C@@H](C(=O)N(C)c2ccc(-c3nc4ccccc4o3)cc2)C1 | SRC | cell-free assay, competition with immobilised ligand | 1 µM | remaining binding | 93%
N#CCCc1ccc2c(c1)-c1[nH]c3ccc([N+](=O)[O-])cc3c1CC(=O)N2 | SRC | cell-free assay | 0.5 µM | remaining signal | 30.8%
Cc1ccc(C(=O)NCc2ccsc2)cc1C#Cc1cn(C(C)C)c2ncnc(N)c12 | Proto-oncogene tyrosine-protein kinase Src (SRC, Homo sapiens, UniProt P12931, T341M) | enzyme activity, inhibitor | 1 µM | activity vs control | 79%
CN(C)C1CCN(CC#Cc2nn(C3CCCC3)c3nc(NCc4ccccc4)ncc23)C1 (stereo not drawn) | SRC | enzyme activity, inhibitor, FRET | 10 µM | inhibition | 41%
COc1cc(/C=C/C(=O)CC(=O)/C=C/c2ccc(O)c(OC)c2)ccc1O | SRC | enzyme activity, inhibitor | 1 µM | activity vs control | 81%
CO[C@H]1CC[C@H](CNc2ccc(S(=O)(=O)NC(=O)c3ccc(N4CCN(CC5=C(c6ccc(Cl)cc6)CC(C)(C)CC5)CC4)cc3Oc3cnc4[nH]ccc4c3)cc2[N+](=O)[O-])CC1 | SRC | cell-free assay, competition with immobilised ligand | 1 µM | remaining binding | 78%
COc1cc2c(Nc3ccc(Br)cc3F)ncnc2cc1OCC1CCN(C)CC1 | SRC | cell-free assay | 0.5 µM | remaining signal | 11%
CO[C@@H](C)c1c(Nc2ccc([C@@H](N(C)C(=O)C3CCS(=O)(=O)CC3)C(F)(F)F)cc2)cnc2cc(Cl)nn12 | SRC | cell-free assay, competition with immobilised ligand | 1 µM | remaining binding | 98%
c1ccc(CNc2nc(N3CCOc4ccccc43)nc3c2CCCC3)cc1 | SRC | target engagement in cells, inhibitor, chemoproteomics | 20 mM | inhibition | -13.5%
COc1cc2ncnc(Nc3ccc(Oc4ccccc4)c(C)c3C)c2cc1OC | SRC | enzyme activity, inhibitor | 1 µM | inhibition | 78%
Cn1nc(C(F)(F)F)cc1-c1cnc(N2CCc3cc(S(=O)(=O)Nc4c(F)cc(Cl)cc4F)cc(N4CCCC4=O)c32)nc1 | SRC | cell-free assay, competition with immobilised ligand | 1 µM | remaining binding | 100%
Cc1ccc(NC(=O)c2ccc(C)c(C(F)(F)F)c2)cc1C#Cc1nn(C2CCC(O)CC2)c2ncnc(N)c12 (stereo not drawn) | SRC | cell-free assay | 10 µM | remaining signal | 0%
O=C1CCc2cc(Nc3cc(OC4CCOCC4)c([N+](=O)[O-])cc3Cl)ccc2N1 | SRC | cell-free assay, competition with immobilised ligand | 1 µM | remaining binding | 100%
O=C1Nc2ccc(Cl)cc2C1=Cc1cc(Cl)c(O)c(Cl)c1 | SRC | cell-free assay | 0.5 µM | remaining signal | 96.2%
O=C(NCc1ncc(C(F)(F)F)cc1Cl)c1ccc2c(c1)C1(CCS(=O)(=O)CC1)[C@@H](C1CC1)N2S(=O)(=O)c1ccc(F)cc1 | SRC | cell-free assay, competition with immobilised ligand | 1 µM | remaining binding | 98%
CCCCNc1ncc2c(-c3ccc(F)cc3)nn(C[C@H]3CC[C@H](N)CC3)c2n1 | SRC | target engagement in cells, inhibitor, chemoproteomics | 20 mM | inhibition | 87.8%
CCCCN(CCCC)C(=O)CN1C[C@H](c2cc(OC)c3c(c2)OCO3)[C@@H](C(=O)O)[C@@H]1CC(C)(C)CCC | SRC | cell-free assay, competition with immobilised ligand | 1 µM | remaining binding | 100%
Cc1ccc(C(=O)Nc2ccc(CN3CCN(C)CC3)c(C(F)(F)F)c2)cc1C#Cc1cnc2cccnn12 | SRC | thermal stability, DSF |  | ΔTm | 5.1 °C
FC(F)(F)Oc1cccc(-c2cnc3ccc(-c4ccncc4)nn23)c1 | SRC | enzyme activity, inhibitor, radiometric | 1 µM | activity vs control | 47%
COc1cc2ncnc(Nc3cccc(Cl)c3)c2cc1OC | SRC | cell-free assay | 0.5 µM | remaining signal | 71.9%
Cc1ccc(Nc2nccc(N(C)c3ccc4c(C)n(C)nc4c3)n2)cc1S(N)(=O)=O | SRC | enzyme activity, inhibitor | 10 µM | inhibition | 89%
COc1cc2ncnc(N3CCN(C(=O)Nc4ccc(Oc5ccccc5)cc4)CC3)c2cc1OC | SRC | cell-free assay | 0.5 µM | remaining signal | 102%
O=C(NS(=O)(=O)c1ccc(NCC2CCOCC2)c([N+](=O)[O-])c1)c1ccc(N2CCN(Cc3ccc(C(F)(F)F)cc3-c3ccc(Cl)cc3)CC2)cc1Oc1cnc2[nH]ccc2c1 | SRC | cell-free assay, competition with immobilised ligand | 1 µM | remaining binding | 76%
C=CC(=O)Nc1cc(Nc2nccc(Nc3cc(Cl)c(F)cc3C(C)(C)O)n2)c(OC)cc1N1CC[C@@H](N(C)C)C1 | SRC | enzyme activity, inhibitor | 1 µM | inhibition | 18%
CC(C)n1cnc2c(Nc3cccc(Cl)c3)nc(NCCO)nc21 | SRC | cell-free assay | 0.5 µM | remaining signal | 68.9%
COc1cc2nccc(Oc3ccc(NC(=O)c4c5n(n(-c6ccc(F)cc6)c4=O)CCCC5)cc3)c2cc1OC | SRC | enzyme activity, inhibitor | 0.1 µM | inhibition | 49%
